Activity calls are given as the source filed them.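 Rule for the calls: active = AC50 at or below twice the top valid dose for that sample, with falling signal; inconclusive = flat curve with inhibition of 30 to 70%, or poor fit; inactive = activity in the wrong direction, plus the rest.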
Each compound was assayed against Scavenger receptor class B member 1 (Mus musculus) (UniProt Q61009) (assay: inhibitors of HDL uptake via mouse SR-BI, dose response, ldlA[mSR-BI] CHO cells, fluorescence plate reader, dry powder, set 8 (AID 602285)). Details: DiI-HDL uptake fluorescence, 3 h.
Scavenger receptor class B member 1 (Mus musculus), sequence (Q61009 whole entry, looked up): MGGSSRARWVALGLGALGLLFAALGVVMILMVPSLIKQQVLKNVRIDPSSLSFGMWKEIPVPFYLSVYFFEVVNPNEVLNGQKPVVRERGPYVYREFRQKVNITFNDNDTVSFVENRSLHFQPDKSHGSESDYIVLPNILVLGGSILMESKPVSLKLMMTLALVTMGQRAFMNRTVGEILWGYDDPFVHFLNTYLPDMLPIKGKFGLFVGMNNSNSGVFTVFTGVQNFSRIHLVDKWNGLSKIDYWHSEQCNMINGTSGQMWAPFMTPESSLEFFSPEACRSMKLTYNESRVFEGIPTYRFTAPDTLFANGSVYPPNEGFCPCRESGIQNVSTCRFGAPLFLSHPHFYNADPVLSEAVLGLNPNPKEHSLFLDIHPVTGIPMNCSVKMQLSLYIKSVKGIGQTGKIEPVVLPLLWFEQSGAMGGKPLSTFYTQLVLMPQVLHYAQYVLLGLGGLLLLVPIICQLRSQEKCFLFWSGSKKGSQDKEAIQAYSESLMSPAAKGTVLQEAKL
Summary of the method: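 Material: CHO ldlA cells overexpressing mouse SR-BI; detection: bottom-read DiI fluorescence after PBS washes, excitation 550 nm, emission 595 nm; schedule: 3 h uptake at 37 °C; controls: DMSO as neutral control, BLT-1 as inhibitor control; medium: Ham's F12, fatty acid-free BSA, HEPES pH 7.4; compound: pin-transferred compounds, dose series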
An AC50 of 10000 nM was found for `C[C@@H]1CN([C@@H](C)CO)C(=O)c2cc(NC(=O)Cc3cn(C)c4ccccc34)ccc2O[C@@H]1CN(C)S(=O)(=O)c1ccc(Cl)cc1` in this work.
An AC50 of 12300 nM was found for `C[C@H]1CN([C@@H](C)CO)C(=O)c2cc(NC(=O)Cc3cn(C)c4ccccc34)ccc2O[C@H]1CN(C)S(=O)(=O)c1ccc(Cl)cc1` in this work.
With `CO[C@H]1CN(C)C(=O)c2cc(NC(=O)c3ccccc3F)ccc2OC[C@@H](C)N(C(C)=O)C[C@@H]1C` the AC50 was > 70000 nM (inactive).
An AC50 of 1720 nM was found for `C[C@@H]1CN([C@H](C)CO)C(=O)c2cc(NC(=O)Cc3cn(C)c4ccccc34)ccc2O[C@H]1CN(C)Cc1ccc(C(=O)Nc2ccccc2N)cc1` in this work.
An AC50 of 856 nM was found for `C[C@@H]1CN([C@H](C)CO)C(=O)c2cc(NC(=O)Nc3ccc4c(c3)OCO4)ccc2O[C@H]1CN(C)S(=O)(=O)c1ccc(Cl)cc1` in this work.
For `O=C(C[C@@H]1CC[C@@H](NC(=O)CC2CC2)[C@H](CO)O1)NCc1ccc(Cl)cc1`, the AC50 was > 70000 nM (inactive).
For `O=C(C[C@H]1CC[C@H](NC(=O)CC2CC2)[C@@H](CO)O1)NCc1ccc(Cl)cc1`, the AC50 was > 70000 nM (inactive).
An AC50 of 37.4 nM was found for `C[C@H](C(=O)NC1CCCC1)N(C(=O)Cn1nnc(-c2ccc3c(c2)OCO3)n1)C1CCCCC1` in this work.
An AC50 of 653 nM was found for `C[C@@H]1CN([C@H](C)CO)C(=O)c2cc(NC(=O)Cc3cn(C)c4ccccc34)ccc2O[C@H]1CN(C)Cc1ccc(C(F)(F)F)cc1` in this work.
An AC50 of 174 nM was found for `C[C@@H]1CN([C@H](C)CO)C(=O)c2cc(NC(=O)Cc3cn(C)c4ccccc34)ccc2O[C@H]1CN(C)S(=O)(=O)c1ccc(Cl)cc1` in this work.
An AC50 of 9180 nM was found for `C[C@@H]1CN([C@H](C)CO)C(=O)c2cc(NC(=O)Cc3cn(C)c4ccccc34)ccc2O[C@H]1CN(C)C(=O)NC1CCCCC1` in this work.
An AC50 of 912 nM was found for `C[C@@H]1CN([C@@H](C)CO)C(=O)c2cc(NC(=O)Cc3cn(C)c4ccccc34)ccc2O[C@H]1CN(C)S(=O)(=O)c1ccc(Cl)cc1` in this work.
An AC50 of less than 15 nM was found for `COc1cc(OC)cc(C(=O)Nc2nc(-c3ccc4c(c3)CCN4C(=O)CN3CCOCC3)cs2)c1` in this work.
An AC50 of 2180 nM was found for `C[C@@H]1CN([C@H](C)CO)C(=O)c2cc(NC(=O)Cc3cn(C)c4ccccc34)ccc2O[C@H]1CN(C)C(=O)Nc1ccc(C(F)(F)F)cc1` in this work.
An AC50 of 11500 nM was found for `C[C@@H]1CN([C@H](C)CO)C(=O)c2cc(NC(=O)Cc3cn(C)c4ccccc34)ccc2O[C@@H]1CN(C)S(=O)(=O)c1ccc(Cl)cc1` in this work.
An AC50 of 2360 nM was found for `C[C@@H]1CN([C@H](C)CO)C(=O)c2cc(NC(=O)Cc3cn(C)c4ccccc34)ccc2O[C@H]1CN(C)S(=O)(=O)c1cccs1` in this work.
An AC50 of 1640 nM was found for `C[C@@H]1CN([C@H](C)CO)C(=O)c2cc(NS(C)(=O)=O)ccc2O[C@H]1CN(C)S(=O)(=O)c1ccc(Cl)cc1` in this work.
An AC50 of 865 nM was found for `C[C@@H]1CN([C@H](C)CO)C(=O)c2cc(NC(=O)Cc3cn(C)c4ccccc34)ccc2O[C@H]1CN(C)Cc1ccc2c(c1)OCO2` in this work.
An AC50 of 304 nM was found for `COc1ccc(NC(=O)Nc2ccc3c(c2)C(=O)N([C@H](C)CO)C[C@@H](C)[C@H](CN(C)S(=O)(=O)c2ccc(Cl)cc2)O3)cc1` in this work.
An AC50 of 4600 nM was found for `C[C@@H]1CN([C@H](C)CO)C(=O)c2cc(NC(=O)Cc3cn(C)c4ccccc34)ccc2O[C@H]1CN(C)C(=O)Nc1ccc2c(c1)OCO2` in this work.
An AC50 of 3770 nM was found for `C[C@@H]1CN([C@H](C)CO)C(=O)c2cc(NS(=O)(=O)c3cccs3)ccc2O[C@H]1CN(C)S(=O)(=O)c1ccc(Cl)cc1` in this work.
`COc1ccc(CN(C)C[C@@H]2Oc3ccc(NC(=O)CCCN(C)C)cc3C(=O)N([C@H](C)CO)C[C@H]2C)cc1` was tested, and the AC50 was > 70000 nM (inactive).
An AC50 of 563 nM was found for `C[C@@H]1CN([C@H](C)CO)C(=O)c2cc(NC(=O)CCCCCC(=O)Nc3ccccc3N)ccc2O[C@H]1CN(C)S(=O)(=O)c1ccc(Cl)cc1` in this work.
An AC50 of 10700 nM was found for `C[C@@H]1CN([C@@H](C)CO)C(=O)c2cc(NC(=O)NC3CCCCC3)ccc2O[C@H]1CN(C)Cc1ccncc1` in this work.
An AC50 of 354 nM was found for `C[C@@H]1CN([C@H](C)CO)C(=O)c2cc(NC(=O)NC3CCCCC3)ccc2O[C@H]1CN(C)S(=O)(=O)c1ccc(Cl)cc1` in this work.
An AC50 of 593 nM was found for `C[C@@H]1CN([C@H](C)CO)C(=O)c2cc(NC(=O)c3ccncc3)ccc2O[C@H]1CN(C)S(=O)(=O)c1ccc(Cl)cc1` in this work.
An AC50 of 1110 nM was found for `C[C@@H]1CN([C@H](C)CO)C(=O)c2cc(NC(=O)Cc3cn(C)c4ccccc34)ccc2O[C@H]1CN(C)S(=O)(=O)c1ccc(F)cc1` in this work.
An AC50 of 215 nM was found for `C[C@@H]1CN([C@H](C)CO)C(=O)c2cc(NC(=O)Cc3cn(C)c4ccccc34)ccc2O[C@H]1CN(C)S(=O)(=O)c1ccccc1` in this work.
An AC50 of 1750 nM was found for `COc1ccc(NC(=O)N(C)C[C@@H]2Oc3ccc(NC(=O)Cc4cn(C)c5ccccc45)cc3C(=O)N([C@H](C)CO)C[C@H]2C)cc1` in this work.
`C[C@@H]1CN([C@@H](C)CO)C(=O)Cc2cc(NC(=O)CCCN(C)C)ccc2O[C@H]1CN(C)Cc1ccncc1` was tested, and the AC50 was > 70000 nM (inactive).
An AC50 of 7100 nM was found for `Cc1noc(C)c1NC(=O)Nc1ccc2c(c1)C(=O)N([C@H](C)CO)C[C@@H](C)[C@H](CN(C)S(=O)(=O)c1ccc(Cl)cc1)O2` in this work.
With `C[C@H](CO)N1C[C@H](C)[C@H](CN(C)CC2CCCCC2)Oc2c(NS(=O)(=O)c3cn(C)cn3)cccc2C1=O` the AC50 was > 70000 nM (inactive).
An AC50 of 4950 nM was found for `C[C@@H]1CN([C@H](C)CO)C(=O)c2cc(NC(=O)CCN3CCOCC3)ccc2O[C@H]1CN(C)S(=O)(=O)c1ccc(Cl)cc1` in this work.
An AC50 of 22300 nM was found for `C[C@@H]1CN([C@@H](C)CO)C(=O)Cc2cc(NS(C)(=O)=O)ccc2O[C@@H]1CN(C)Cc1ccc(C(F)(F)F)cc1` in this work.
An AC50 of 1560 nM was found for `C[C@@H]1CN([C@H](C)CO)C(=O)c2cc(NC(=O)Cc3cn(C)c4ccccc34)ccc2O[C@H]1CN(C)C(=O)Nc1ccc(F)cc1` in this work.
With `C[C@@H]1CN([C@H](C)CO)C(=O)c2cc(NC(=O)CCCN(C)C)ccc2O[C@H]1CN(C)S(=O)(=O)c1ccc(Cl)cc1` the AC50 was > 70000 nM (inactive).
An AC50 of 34400 nM was found for `C[C@@H]1CN([C@@H](C)CO)C(=O)Cc2cc(N(C)C)ccc2O[C@@H]1CN(C)Cc1ccc(C(=O)O)cc1` in this work.
An AC50 of 8300 nM was found for `C[C@@H]1CN([C@H](C)CO)C(=O)c2cc(NC(=O)Cc3cn(C)c4ccccc34)ccc2O[C@H]1CN(C)C(=O)Nc1cccc2ccccc12` in this work.
An AC50 of 2690 nM was found for `COc1ccc(S(=O)(=O)Nc2ccc3c(c2)C(=O)N([C@H](C)CO)C[C@@H](C)[C@H](CN(C)S(=O)(=O)c2ccc(Cl)cc2)O3)cc1` in this work.
An AC50 of 8910 nM was found for `C[C@H](CO)N1C[C@H](C)[C@@H](CN(C)S(=O)(=O)c2ccc(Cl)cc2)Oc2ccc(NC(=O)Cc3cn(C)c4ccccc34)cc2C1=O` in this work.
An AC50 of 33200 nM was found for `C[C@@H]1CN([C@H](C)CO)C(=O)Cc2cc(NC(=O)Cc3cn(C)c4ccccc34)ccc2O[C@H]1CN(C)S(=O)(=O)c1ccc(F)cc1` in this work.
An AC50 of 200 nM was found for `COc1ccc(-c2nnn(CC(=O)N(C3CCCCC3)C(C)C(=O)NC3CCCCC3)n2)cc1OC` (stereo unspecified) in this work.
An AC50 of 2010 nM was found for `COc1ccc(S(=O)(=O)N(C)C[C@@H]2Oc3ccc(NC(=O)Cc4cn(C)c5ccccc45)cc3C(=O)N([C@H](C)CO)C[C@H]2C)cc1` in this work.
An AC50 of 70.8 nM was found for `C[C@@H]1CN([C@H](C)CO)C(=O)c2cc(NC(=O)Nc3ccc(F)cc3)ccc2O[C@H]1CN(C)S(=O)(=O)c1ccc(Cl)cc1` in this work.
An AC50 of 628 nM was found for `C[C@@H]1CN([C@H](C)CO)C(=O)c2cc(N(C)C)ccc2O[C@H]1CN(C)S(=O)(=O)c1ccc(Cl)cc1` in this work.
An AC50 of 3160 nM was found for `C[C@@H]1CN([C@H](C)CO)C(=O)c2cc(NS(=O)(=O)c3ccccc3)ccc2O[C@H]1CN(C)S(=O)(=O)c1ccc(Cl)cc1` in this work.

Same assay, conditions: DiI-HDL uptake fluorescence, 3 h, at 11 µM (top of the series)
In the case of `C[C@@H]1CN([C@H](C)CO)C(=O)c2cc(NC(=O)Cc3cn(C)c4ccccc34)ccc2O[C@H]1CN(C)Cc1ccc(Cl)c(Cl)c1`, the “activity change, negative = inhibition” value was “inactive”.

Same assay, conditions: DiI-HDL uptake fluorescence, 3 h, at 35 µM (top of the series)
`CC(C)NC(=O)Nc1cccc2c1O[C@@H](CN(C)Cc1ccc(C(F)(F)F)cc1)[C@@H](C)CN([C@@H](C)CO)C2=O` was tested, and the “activity change, negative = inhibition” value was “inactive”.
For `C[C@H](CO)N1C[C@H](C)[C@H](CN(C)S(=O)(=O)c2ccc(Cl)cc2)Oc2ccc(NC(=O)Cc3cn(C)c4ccccc34)cc2C1=O`, the “activity change, negative = inhibition” value was “inactive”.
For `C[C@@H]1CN([C@H](C)CO)C(=O)c2cc(NS(=O)(=O)c3ccc(Cl)cc3)ccc2O[C@H]1CN(C)S(=O)(=O)c1ccc(Cl)cc1`, the “activity change, negative = inhibition” value was “inactive”.
With `C[C@@H]1CN([C@H](C)CO)C(=O)c2cc(NC(=O)Nc3ccc(C(F)(F)F)cc3)ccc2O[C@H]1CN(C)S(=O)(=O)c1ccc(Cl)cc1` the “activity change, negative = inhibition” value was “inactive”.
For `Cc1noc(C)c1S(=O)(=O)N(C)C[C@H]1Oc2c(NC(=O)c3nc4ccccc4s3)cccc2C(=O)N([C@H](C)CO)C[C@H]1C`, the “activity change, negative = inhibition” value was “inactive”.
With `CNC[C@@H]1OCCCC[C@@H](C)Oc2ccc(NS(=O)(=O)c3ccc(Cl)cc3)cc2C(=O)N([C@H](C)CO)C[C@H]1C` the “activity change, negative = inhibition” value was “inactive”.
For `C[C@@H]1CN([C@H](C)CO)C(=O)c2cc(NC(=O)Nc3ccccc3)ccc2O[C@H]1CN(C)S(=O)(=O)c1ccc(Cl)cc1`, the “activity change, negative = inhibition” value was “inactive”.
With `CCCNC(=O)N(C)C[C@@H]1Oc2cc(-c3cncnc3)ccc2S(=O)(=O)N([C@@H](C)CO)C[C@@H]1C` the “activity change, negative = inhibition” value was “inactive”.
In the case of `C[C@@H]1CN([C@H](C)CN(C)C)C(=O)c2cc(NC(=O)Cc3cn(C)c4ccccc34)ccc2O[C@H]1CN(C)S(=O)(=O)c1ccc(Cl)cc1`, the “activity change, negative = inhibition” value was “inactive”.
For `C[C@@H]1CN([C@H](C)CO)C(=O)c2cc(NC(=O)Cc3cn(C)c4ccccc34)ccc2O[C@H]1CN(C)Cc1ccc(-c2ccccc2)cc1`, the “activity change, negative = inhibition” value was “inactive”.
With `C[C@@H]1CN([C@@H](C)CO)C(=O)Cc2cc(NS(=O)(=O)c3cn(C)cn3)ccc2O[C@@H]1CN(C)Cc1ccc(Cl)c(Cl)c1` the “activity change, negative = inhibition” value was “inactive”.
With `C[C@@H]1CN([C@H](C)CO)S(=O)(=O)c2ccc(C3=CCCCC3)cc2O[C@@H]1CN(C)C(=O)Nc1ccc2c(c1)OCO2` the “activity change, negative = inhibition” value was “inactive”.
`Cc1ccc(S(=O)(=O)Nc2ccc3c(c2)C(=O)N([C@H](C)CO)C[C@@H](C)[C@H](CN(C)S(=O)(=O)c2ccc(Cl)cc2)O3)cc1` was tested, and the “activity change, negative = inhibition” value was “inactive”.
In the case of `CO[C@@H]1CN(C)C(=O)c2ccc(NC(=O)C3CC3)cc2OC[C@@H](C)N(Cc2ccncc2)C[C@H]1C`, the “activity change, negative = inhibition” value was “inactive”.
